# ChEMBL document CHEMBL2029291, “Synthesis and structure-activity relationships of new quinolone-type molecules against Trypanosoma brucei” (J Med Chem, 2012)
# Counter-ions that a name gives are not always drawn. Calls of active or inactive are those of the source. The rule behind the calls is not given here.
# Legend:
# [1] = test system: Trypanosoma brucei brucei; assay: Antitrypanosomal activity against Trypanosoma brucei brucei TC221 […] after 72 hrs by alamar blue assay; assay type: functional, organism-based; conditions: for IC50: TC221, 72 h
# Summary of the method: (§1)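 Trypomastigote T. b. brucei TC 221 grown in Baltz medium, seeded at 10⁴ per mL and exposed to graded compound concentrations (dissolved in DMSO or 0.1 M NaOH). Incubated at 37 °C, 5% CO₂ for 72 h, with a reading also taken at 48 h. AlamarBlue absorbance read at 550/630 nm. IC50 by linear interpolation; duplicate tests, mean and SD.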
# [2] = test system: Trypanosoma brucei brucei; assay: Antitrypanosomal activity against Trypanosoma brucei brucei TC221 […] after 48 hrs by alamar blue assay; assay type: functional, organism-based; conditions: for IC50: TC221, 48 h; summary of the method: as §1
# [3] = Cytotoxicity against mouse J774.1 cells after 48 hrs by alamar blue assay; assay type: cell-based; conditions: J774.1, 48 h
# Summary of the method: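 J774.1 macrophages kept in complete Click RPMI, detached by scraping, PBS-washed, suspended at 2 × 10⁶ cells/mL and plated in phenol-red-free RPMI with or without compound. AlamarBlue added and absorbance read 24 and 48 h later. Compound-free wells taken as 100% growth. Effects of cell density, incubation time and DMSO level were controlled. Tested in duplicate.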
# [4] = Selectivity index, ratio of IC50 for mouse J774.1 cells to IC50 for Trypanosoma brucei brucei TC221; assay type: toxicity; conditions: read-out: Ratio IC50
# [5] = Lipophilicity, log P of the compound by RP-HPLC analysis; assay type: physicochemical
# Summary of the method: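 LogP by RP-HPLC on a C18 Inertsil ODS-2 column. Mobile phase was methanol/10 mM phosphate buffer pH 7.4 (70:30) at 1.5 mL/min. Samples were at 4 μg/mL, detected at 254.4 nm, and run in duplicate. Capacity ratio was calculated as k′ = (tr − to)/to.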
# Trypanosoma brucei [6] = assay: Antitrypanosomal activity in topoisomerase 2-knockout BSF Trypanosoma brucei assessed as assessed as shrinkage of kinetoplast over time at IC50 concentration after 72 hrs by […]; assay type: functional, organism-based
# Summary of the method: (§2)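 RNAi against mitochondrial topoisomerase II in the BSF mitochondrion marker line. A 500 bp topoII fragment in p2T7-177 was transfected by nucleofection, with puromycin selection at 0.3 μg/mL. RNAi was induced with 1 μg/mL tetracycline. Knockdown was confirmed by Northern blot at 24 h, with tubulin as reference. Growth and DAPI-stained kinetoplast loss were followed over time.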
# Trypanosoma brucei [7] = assay: Antitrypanosomal activity in topoisomerase 2-knockout BSF Trypanosoma brucei assessed as assessed as shrinkage of kinetoplast over time at IC50 concentration after 48 hrs by […]; assay type: functional, organism-based; summary of the method: as §2
# [8] = test system: Trypanosoma brucei brucei; assay: Cell cycle arrest in GFP-labeled Trypanosoma brucei brucei assessed as increase in segregated 1K1N cell population at IC50 concentration after 42 hrs by DAPI staining-based fluorescence microscopic analysis
# [9] = test system: Trypanosoma brucei rhodesiense; assay: Antitrypanosomal activity against Trypanosoma brucei rhodesiense STIB900 […] after 48 hrs by alamar blue assay; assay type: functional, organism-based
# [10] = Selectivity index, ratio of IC50 for mouse J774.1 cells to IC50 for Trypanosoma brucei rhodesiense STIB900; assay type: toxicity; conditions: read-out: Ratio IC50
# Summary of the method: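 Selectivity index is the J774.1 IC50 divided by the trypanosome IC50. J774.1 macrophages were kept in complete Click RPMI, washed, and plated in phenol red-free RPMI with compound. AlamarBlue was added and plates were read 24 and 48 h later. Absorbance without compound was set as 100% growth.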
# [11] = Chemical stability of the compound in 35% cremophore RH40, 45% capmul MCM C8, 10% triethylcitrate and 10% ethanol after 24 hrs; assay type: physicochemical
# Summary of the method: (§3)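 Oral preconcentrate of Cremophor RH40 (35%), Capmul MCM C8 (45%), triethylcitrate (10%) and ethanol (10%) was tested for dissolving compound at 10 mg/mL. Stability of the emulsion formed in aqueous solution was observed over time.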
# [12] = Aqueous solubility of the compound in 10% Tween 80; assay type: physicochemical; conditions: buffer
# Summary of the method: (§4)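 Water solubility was assessed after adding 10% Tween 80 or 10% Cremophor RH40 to the compound.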
# [13] = Aqueous solubility of the compound in 10% Cremophore RH40; assay type: physicochemical; conditions: buffer; summary of the method: as §4
# [14] = Aqueous solubility of the compound in 35% cremophore RH40, 45% capmul MCM C8, 10% triethylcitrate and 10% ethanol; assay type: physicochemical; conditions: buffer; summary of the method: as §3
# [15] = test system: Trypanosoma brucei rhodesiense; assay: Antitrypanosomal activity against Trypanosoma brucei rhodesiense STIB900 infected in NMRI mouse at 50 mg/kg, po administered on day 3 to 6 post infection measured every second day up to 6 days post infection; assay type: functional, organism-based; parameters: dose 50 mg/kg
# Summary of the method: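 Acute mouse model with T. b. rhodesiense STIB900-infected NMRI mice. Compound was given orally as a 1:1 aqueous dilution of a 10 mg/mL preconcentrate (Cremophor RH40 35%, Capmul MCM C8 45%, triethylcitrate 10%, ethanol 10%). An untreated control group was included. Parasitemia was checked every second day to day 6, and survival was recorded. Aparasitemic survivors at 60 days were counted as cured.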
Compound,IC50 [1] [µM],IC50 [2] [µM],IC50 [3] [µM],selectivity ratio [4],also measured
CCCCn1cc(C(=O)NCc2ccc(OC)cc2)c(=O)c2cc(F)c(N3CCC(C(N)=O)CC3)cc21,1.45,0.78,40.8,52.3,logP ([5]; read-out: logP): 2.4; Activity (Trypanosoma brucei [6]): Active; Activity (Trypanosoma brucei [7]): Active; Activity [8]: Active
CCCCn1cc(C(=O)O)c(=O)c2cc(F)c(N3CCCCC3)cc21,18.1,14.6,93,6.39,
O=C(O)c1cn(C2CC2)c2cc(N3CCNCC3)c(F)cc2c1=O,,,,,Activity [8]: Active
CCCCn1cc(C(=O)O)c(=O)c2cc(F)c(N(C)Cc3ccccc3)cc21,23,17.2,43.2,2.51,
NC(=O)C1CCN(c2cc3c(cc2F)c(=O)c(C(=O)O)cn3C2CC2)CC1,> 40,> 40,> 100,> 2.5,
Nc1nc(N)nc(Nc2ccc([As]3SCC(CO)S3)cc2)n1 (configuration not stated) [MELARSOPROL],,0.0026,,,
CCn1cc(C(=O)NCc2ccc(OC)cc2)c(=O)c2ccc(C(F)(F)F)cc21,6.37,7.31,> 100,> 13.7,
NCCCC(N)(C(=O)O)C(F)F (configuration not stated) [EFLORNITHINE HYDROCHLORIDE],,22.9,,,
CCCCn1cc(C(=O)NCc2ccccc2)c(=O)c2cc(F)c(N(C)Cc3ccccc3)cc21,10.8,5.4,86,15.9,
CCOC(=O)c1cnc2cc(C(F)(F)F)ccc2c1O,,,,,Activity [1]: inactive; Activity [2]: inactive
CCCCn1cc(C(=O)NCc2ccc(OC)c([N+](=O)[O-])c2)c(=O)c2cc(F)c(N3CCC(C(N)=O)CC3)cc21,4.14,3.07,> 100,> 32.6,
CCCn1cc(C(=O)NCc2ccc(OC)cc2)c(=O)c2cc(F)c(N3CCC(C(N)=O)CC3)cc21,3.12,2.28,41.4,18.2,
CCCn1cc(C(=O)NCc2ccccc2)c(=O)c2cc(F)c(N3CCC(C(N)=O)CC3)cc21,1.25,0.75,43.7,58.3,logP ([5]; read-out: logP): 2.4
CCCCn1cc(C(=O)NCc2ccccc2)c(=O)c2cc(F)c(-c3ccccc3)cc21,> 40,> 40,> 100,> 2.5,
CCCCn1cc(C(=O)NCc2ccccc2)c(=O)c2cc(F)c(N(C)C)cc21,0.92,0.68,> 100,> 147,logP ([5]; read-out: logP): 2.4
CCCCn1cc(C(=O)NCc2ccc(O)cc2)c(=O)c2cc(F)c(N3CCC(C(N)=O)CC3)cc21,5.12,3.09,41.6,13.5,
CCCn1cc(C(=O)NCc2ccco2)c(=O)c2cc(F)c(N3CCC(C(N)=O)CC3)cc21,4.84,4.6,56.9,12.4,
CCCCn1cc(C(=O)O)c(=O)c2cc(F)c(N3CCOCC3)cc21,22.2,19.2,> 100,> 5.21,

Compound,IC50 [1] [µM],IC50 [2] [µM],IC50 [3] [µM],selectivity ratio [4],also measured
Cc1ccc(C(=O)Nc2ccc(S(=O)(=O)O)c3cc(S(=O)(=O)O)cc(S(=O)(=O)O)c23)cc1NC(=O)c1cccc(NC(=O)Nc2cccc(C(=O)Nc3cc(C(=O)Nc4ccc(S(=O)(=O)O)c5cc(S(=O)(=O)O)cc(S(=O)(=O)O)c45)ccc3C)c2)c1 [SURAMIN HEXASODIUM],,0.31,,,
CCCCn1cc(C(=O)O)c(=O)c2cc(F)c(Cl)cc21,> 40,> 40,> 100,> 2.5,
CCCCn1cc(C(=O)NCc2ccc([N+](=O)[O-])cc2)c(=O)c2cc(F)c(N3CCC(C(N)=O)CC3)cc21,0.58,0.54,> 100,> 185,logP ([5]; read-out: logP): 2.4
NC(=O)C1CCN(c2cc3c(cc2F)c(=O)c(C(=O)NCc2ccco2)cn3C2CC2)CC1,12.1,8.89,> 100,> 11.2,
CCn1cc(C(=O)Nc2ccc(Cl)c(F)c2)c(=O)c2ccc(C(F)(F)F)cc21,> 40,> 40,> 100,> 2.5,
N=C(N)c1ccc(OCCCCCOc2ccc(C(=N)N)cc2)cc1 [PENTAMIDINE ISETHIONATE],,0.0029,,,
CCCCn1cc(C(=O)NCc2ccccc2)c(=O)c2cc(F)c(N3CCCCC3)cc21,1.04,0.67,47.8,71.3,logP ([5]; read-out: logP): 2.4
NC(=O)C1CCN(c2cc3c(cc2F)c(=O)c(C(=O)NCc2ccccc2)cn3C2CC2)CC1,1.91,1.07,51.2,47.9,logP ([5]; read-out: logP): 2.4
CCn1cc(C(=O)O)c(=O)c2ccc(C(F)(F)F)cc21,> 40,> 40,> 100,> 2.5,
CCCCn1cc(C(=O)O)c(=O)c2cc(F)c(N3CCC(C(N)=O)CC3)cc21,> 40,> 40,> 100,> 2.5,
CCCn1cc(C(=O)O)c(=O)c2cc(F)c(N3CCC(C(N)=O)CC3)cc21,> 40,> 40,> 100,> 2.5,
CCCCn1cc(C(=O)O)c(=O)c2cc(F)c(N(C)C)cc21,> 40,> 40,> 100,> 2.5,
COc1ccc(CNC(=O)c2cn(C3CC3)c3cc(N4CCC(C(N)=O)CC4)c(F)cc3c2=O)cc1,2.56,2.75,> 100,> 36.4,
CCCCn1cc(C(=O)NCc2ccccc2)c(=O)c2cc(F)c(N3CCC(C(N)=O)CC3)cc21,1.98,1.09,47,43.1,logP ([5]; read-out: logP): 2.4
CCCCn1cc(C(=O)NCc2ccccc2)c(=O)c2cc(F)c(N3CCOCC3)cc21,0.05,0.047,57,1140,IC50 [9]: 0.009 µM; selectivity ratio [10]: 6330; logP [5]: 2.4; Stability [11]: Stable; solubility [12]: Insoluble; solubility [13]: Insoluble; solubility [14]: soluble; Activity [15]: inactive; Activity (Trypanosoma brucei [6]): Active; Activity (Trypanosoma brucei [7]): Active; Activity [8]: Active
CCOC(=O)c1c[nH]c2cc(Cl)c(F)cc2c1=O,,,,,Activity [1]: inactive; Activity [2]: inactive
CCCCn1cc(C(=O)NCc2ccco2)c(=O)c2cc(F)c(N3CCC(C(N)=O)CC3)cc21,1.84,1.03,41.4,40.2,logP ([5]; read-out: logP): 2.4
CCCn1cc(C(=O)O)c(=O)c2cc(F)c(Cl)cc21,> 40,> 40,> 100,> 2.5,
